TRPC6 inh: inhibitors of mouse TRPC6 channel | Q61143 | HEK293-TRPC6, membrane potential dye, ACh-evoked depolarization; stronger effect = lower value | B-score at 10 µM | 310,000 compounds, 1.1% hits;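 active means B-score under library mean minus 3 SD, initial fluorescence not abnormally high, positive integrated signal ratio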;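 further: B-score derived from integrated fluorescence ratio over the kinetic read; more negative B-score means stronger inhibition of depolarization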
TRPC4 potent: TRPC4 (mouse) allosteric potentiation; Q9QUQ5; HEK293 TRPC4beta/mu-opioid, DAMGO EC20, Fluo-4 Ca2+ flux; stronger effect = higher value; B-score at 10 µM; 310,000 compounds, 0.42% hits; AID 2227;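 active means B-score of calcium response area above 5 SD of library B-scores, with initial fluorescence ratio within 5 SD of library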;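 further: B-score of integrated fluorescence ratio over time as area under calcium response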
TRPC4 act: activators of mouse TRPC4 channel; Q9QUQ5; HEK293 TRPC4beta/mu-opioid, Fluo4 calcium fluorescence; stronger effect = higher value; B-score at 10 µM; 310,000 compounds, 0.49% hits; AID 2237;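 active means B-score above 5 SD of library B-scores, and initial fluorescence ratio not above library mean plus 5 SD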;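 further: positive B-score marks a calcium rise read as TRPC4 activation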
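Assay system: HEK293 cells stably co-expressing mouse TRPC4beta and mu-opioid receptor / Timing: Fluo4 dye loading 45 min at room temperature, 110 s recording / Signal: Fluo4 calcium-sensitive dye fluorescence, kinetic, 1 Hz baseline / Read-out: integrated baseline-normalised fluorescence ratio, converted to per-well B score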
TRPC4 inh: TRPC4 (mouse) channel inhibition; HEK293 TRPC4beta/mu-opioid, DAMGO-evoked Fluo4 calcium flux; stronger effect = lower value; AID 2247; Q9QUQ5; B-score at 10 µM; 300,000 compounds, 0.39% hits;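 active means B-score over 3 SD under the library average, no early fluorescence shift, positive overall ratio signal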
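Material: HEK293 cells with stable TRPC4beta plus mu-opioid receptor expression / Probe or stimulus: DAMGO in two steps, submaximal then maximal / Compound: single concentration per test compound / Technique: kinetic Fluo4 fluorescence imaging of calcium influx / Read-out: per-well B score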
TRPC6 activator: mouse TRPC6 channel activation; HEK293-TRPC6 membrane potential dye fluorescence; stronger effect = higher value; B-score at 10 µM; 310,000 compounds, 0.13% hits; AID 2550; Q61143;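 active means B-score of the integrated fluorescence ratio above library mean plus 3 SD, and starting fluorescence ratio within library mean plus 5 SD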;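 further: higher score means more depolarization so channel activation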
HEK293 MPD ctr: parental HEK293 nonspecific activity of TRPC6 modulators; shares compounds with TRPC6 inh; membrane potential dye fluorescence; membrane potential signal change, % at 10 µM; 2,400 compounds, 51% hits; AID 488924;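 active means membrane potential signal moves up or down beyond 5 SD from buffer-only wells, on both duplicate plates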
HEK293 MPD ctr 2: second counter-screen for TRPC6 modulators: effect in parental HEK293 cells | shares compounds with TRPC6 inh | AID 488926 | membrane potential dye fluorescence; after compound, maximal acetylcholine stimulation | inhibition, % at 10 µM | 2,400 compounds, 14% hits;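 active means membrane potential signal drops by more than 5 SD from the mean control signal, in both duplicate plates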;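 further: plate controls were acetylcholine ECmax control wells for no effect and buffer only wells for full effect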
TRPC4 ctr mod: mouse TRPC4 off-target activity of TRPC6 modulators. shares compounds with TRPC6 inh. HEK293 TRPC4/mu-opioid, membrane potential fluorescence. percent change from control (negative = decrease, positive = increase), % at 10 µM. 2,400 compounds, 69% hits. AID 488927;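 active means membrane potential signal moved up or down beyond 5 SD of buffer control wells, in both duplicate plates, actives on both sides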;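 further: plate controls were assay buffer wells for no effect and DAMGO maximal-effect wells for full effect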
TRPC4/MOR inh 2: second selectivity test of TRPC6 modulators against mouse TRPC4; HEK293 TRPC4/mu-opioid, membrane potential dye fluorescence; stimulated with maximal-effect DAMGO; AID 488928; 2,400 compounds, 55% hits; shares compounds with TRPC6 inh; inhibition, % at 10 µM;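 active means drop in membrane potential signal beyond 5 SD of the control wells in both duplicate plates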;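 further: TRPC4 counter screen for TRPC6 hits run under conditions tuned for TRPC6 not TRPC4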
TRPC6 inh conf: confirmation of mouse TRPC6 inhibitors; HEK293-TRPC6, membrane potential dye, ACh-evoked depolarization; shares compounds with TRPC6 inh; inhibition, % at 10 µM; 3,300 compounds, 43% hits;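 active means fluorescence ratio falls more than 5 SD below the full-stimulation control mean, in both duplicate runs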;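 further: integrated fluorescence ratio of peak minus minimum over baseline after agonist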
TRPC6 act confirm: confirmation of mouse TRPC6 activators | shares compounds with TRPC6 inh | HEK293-TRPC6 membrane potential dye fluorescence, FDSS | activation, % at 10 µM | 2,800 compounds, 11% hits | AID 488961;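 active means ratio signal rise beyond 5 SD above unstimulated control wells' mean, seen in both duplicate runs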;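 further: plate controls were buffer EC0 wells for no effect and acetylcholine ECmax response for full effect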
Numbers without * were called inactive. Only some compounds are listed: those with a hit (about 2.3% of all), similar ones and a draw of the others.

Screening CCOC(=O)c1c(CN2CCCCC2)n(C)c2cc(Br)c(O)cc12 returned TRPC6 inh inactive, TRPC4 potent inactive, TRPC4 act inactive, TRPC4 inh inactive and TRPC6 activator inactive.
Screening Cc1c(-c2ccccc2)[n+](=O)c2c(n1[O-])CCCC2 returned TRPC6 inh inactive, TRPC4 potent inactive, TRPC4 act inactive, TRPC4 inh inactive and TRPC6 activator inactive.
Screening Cc1ccc2c(CC(=O)NCCc3ccc(S(N)(=O)=O)cc3)coc2c1 returned TRPC6 inh inactive, TRPC4 potent inactive, TRPC4 act inactive, TRPC4 inh inactive and TRPC6 activator inactive.
c1csc(-c2nn3c(C4COc5ccccc5O4)nnc3s2)c1 (configuration not stated) was read as TRPC6 inh -12.2*, TRPC4 potent inactive, TRPC4 act inactive, TRPC4 inh inactive, TRPC6 activator inactive, HEK293 MPD ctr inactive, HEK293 MPD ctr 2 inactive, TRPC4 ctr mod inactive, TRPC4/MOR inh 2 inactive, TRPC6 inh conf inactive and TRPC6 act confirm inactive.
O=C(Nc1ccccc1Oc1cccnc1)C1CCCN(Cc2ccc(F)cc2)C1 (configuration not stated) was read as TRPC6 inh -6.39*, TRPC4 potent inactive, TRPC4 act inactive, TRPC4 inh -6*, TRPC6 activator inactive, HEK293 MPD ctr 175.5%*, HEK293 MPD ctr 2 inactive, TRPC4 ctr mod 31.0%*, TRPC4/MOR inh 2 45.5%* and TRPC6 inh conf inactive.
N#Cc1cnn(Cc2ccccc2)c1N was read as TRPC6 inh -6.24*, TRPC4 potent inactive, TRPC4 act inactive, TRPC4 inh inactive, TRPC6 activator inactive, HEK293 MPD ctr inactive, HEK293 MPD ctr 2 inactive, TRPC4 ctr mod inactive, TRPC4/MOR inh 2 inactive, TRPC6 inh conf inactive and TRPC6 act confirm inactive.
For CS(=O)(=O)N(Cc1ccccc1)c1ccc(C(=O)Nc2ccccc2C(=O)O)cc1 the results were TRPC6 inh inactive, TRPC4 potent inactive, TRPC4 act inactive, TRPC4 inh inactive and TRPC6 activator inactive.
For COc1cccc(N2CCN(C3CCCC(C)C3)CC2)c1 (configuration not stated) the results were TRPC6 inh -5.82*, TRPC4 potent inactive, TRPC4 act inactive, TRPC4 inh inactive, TRPC6 activator inactive, HEK293 MPD ctr 184.0%*, HEK293 MPD ctr 2 inactive, TRPC4 ctr mod 38.5%*, TRPC4/MOR inh 2 48.0%* and TRPC6 inh conf inactive.
Screening COCCNC(=S)Nc1ccc2nc(N3CCCC3)cc(C)c2c1 returned TRPC6 inh -6.16*, TRPC4 potent inactive, TRPC4 act inactive, TRPC4 inh inactive, TRPC6 activator inactive, HEK293 MPD ctr -135.0%*, HEK293 MPD ctr 2 82.0%*, TRPC4 ctr mod -26.0%*, TRPC4/MOR inh 2 40.5%*, TRPC6 inh conf 71.0%* and TRPC6 act confirm inactive.
